From ChEMBL document CHEMBL1142709, “Discovery and evaluation of 2-anilino-5-aryloxazoles as a novel class of VEGFR2 kinase inhibitors” (J Med Chem, 2005) come the findings set out here.

A short description of data set [1]: Inhibition of basic FGF-induced proliferation of human umbilical vein endothelial cells. Type of data set: functional, cell-based. To be noted: Endothelial cell.
A further data set relates to HT-29. Put plainly: In vitro inhibition of human colon tumor HT-29 cell proliferation. Type of data set: functional, cell-based.
A short description of data set [2]: Peak plasma concentration in mice following oral administration of an aqueous solution of the bis-mesylate salt of the compound. To be noted: mouse. Set-up: route oral. Type of data set: ADME, organism-based. The method, boiled down: (§1)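 Male CD mice (n = 2) given the bis-mesylate salt as an aqueous solution at 100 mg/kg by oral gavage, dose volume 10 mL/kg. Plasma taken from blood kept on wet ice, stored at -20 °C, protein-precipitated with four volumes of acetonitrile and analysed by HPLC/MS.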

The nature of data set [3]: Time at which peak plasma concentration is attained in mice following oral administration of an aqueous solution of the bis-mesylate salt of the compound. Type of data set: ADME, organism-based. To be noted: mouse. The method, boiled down: as §1
Data set [4] is described as follows: Area under concentration time curve in mice following oral administration of an aqueous solution of the bis-mesylate salt of the compound. Type of data set: ADME. To be noted: mouse, in vivo. The method, boiled down:
as §1

Data set [5] in a line: Distribution at steady state was determined in dogs dosed at […] and 1 mg/kg po in 0.5% HPMC w/0.1%Tween 80 (n=2). Type of data set: ADME, organism-based, Canis lupus familiaris. To be noted: dog, in vivo, iv, read-out: Vdss.
The nature of data set [6]: Distribution at steady state was determined in rats dosed at […] iv in 10% HP-alpha-cyclodextrin in 0.05 M acetic acid and 10 mg/kg po in 0.5% HPMCw/0.1% Tween 80 (n=3). To be noted: rat, in vivo, read-out: Vdss. Type of data set: ADME, organism-based.
Data set [7] can be described thus: Half life in dogs dosed at 1 mg/kg iv in 40% […] and 1 mg/kg po in 0.5% HPMC w/0.1%Tween 80 (n=2). Type of data set: ADME, organism-based, Canis lupus familiaris. To be noted: dog, in vivo. In short, it runs like this:
(§2)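 Male beagle dogs (n = 2). IV 1 mg/kg in 40% SBE-β-cyclodextrin and oral gavage 1 mg/kg in 0.5% HPMC/0.1% Tween 80, dose volume 0.5 mL/kg. Plasma precipitated with four volumes of acetonitrile and analysed by HPLC/MS. Parameters are averages of two dogs.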

Data set [8] in a line: Half life in rats dosed at […] iv in 10% HP-alpha-cyclodextrin in 0.05 M acetic acid and 10 mg/kg po in 0.5% HPMCw/0.1% Tween 80 (n=3). Type of data set: ADME, organism-based. To be noted: rat, in vivo.
Data set [9] can be described thus: Bioavailability of compound was determined in dogs dosed at 1 mg/kg iv in 40% […] and 1 mg/kg po in 0.5% HPMC w/0.1%Tween 80 (n=2). Type of data set: ADME, organism-based, Canis lupus familiaris. To be noted: dog, in vivo. In short, it runs like this:
as §2

The nature of data set [10]: Bioavailability of compound was determined in rats dosed at […] iv in 10% HP-alpha-cyclodextrin in 0.05 M acetic acid and 10 mg/kg po in 0.5% HPMCw/0.1% Tween 80 (n=3). Type of data set: ADME, organism-based. To be noted: rat, in vivo.

By pIC50 is commonly meant the negative decadic logarithm of the IC50, by convention in mol/L. Higher therefore signals a low IC50. The term Cmax denotes the peak of the concentration-time curve. What is called Tmax is the time from dosing to the highest level. As usually defined, the AUC is the area under the concentration-time curve, a measure of exposure. The half-life is how long it takes for the measured level to halve. A lower half-life goes with fast loss. As usually defined, the bioavailability is the share of a dose that reaches the circulation, judged against a reference dose that is usually intravenous. Lower therefore signals little systemic uptake.

pIC50: −log10 of the molar value.

Consider `CCS(=O)(=O)c1ccc(OC)c(Nc2ncc(-c3cccc(-c4ccccc4Cl)c3)o2)c1`, for which the pIC50 in [1] is 5.96.

`CCS(=O)(=O)c1ccc(OC)c(Nc2ncc(-c3cccc(-c4ccccn4)c3)o2)c1`: the pIC50 was 5.24 in data set [1] and 5.35 in the data set with HT-29. Moreover, the Cmax in data set [2] amounted to 35 µM. Also, in [3], the Tmax stood at 4 h. Besides, the AUC in [4] turned out to be 102 µg·h/mL.

`c1ccc(Nc2ncc(-c3ccccc3)o2)cc1` [GW549390X] gave a pIC50 in [1] of 4.62.

In data set [1], `Clc1ccc(Nc2nnc(Cc3ccncc3)c3ccccc23)cc1` [VATALANIB] showed a pIC50 of 4.60.

For the compound `CCS(=O)(=O)c1ccc(OC)c(Nc2ncc(-c3cccc(-c4ccccn4)c3)o2)c1.CS(=O)(=O)O`, the Vd in [5] turned out to be 3.74 L/kg; in data set [6], 1.03 L/kg. Besides, the half-life was 3.5 h in data set [7] and 1.6 h in data set [8]. The bioavailability in [9] was found to be 7%; in data set [10] it was 11%.

In the case of `COc1cc2/c(=N/c3ccc(Br)cc3F)nc[nH]c2cc1OCC1CCN(C)CC1` [VANDETANIB], the pIC50 in data set [1] is 5.92.
